How the values were obtained:
[1] = target: T1, Orexin/Hypocretin receptor type 1 (Homo sapiens) (UniProt O43613); test: Antagonist activity against human OX1 receptor expressed in CHO cells assessed as reduction in [Ala6,12]orexin-A-induced intracellular Ca2+ mobilization incubated for 30 mins by Fluo-4 AM dye based fluorescence assay; assay type: functional, cell-based
T1 sequence (whole entry): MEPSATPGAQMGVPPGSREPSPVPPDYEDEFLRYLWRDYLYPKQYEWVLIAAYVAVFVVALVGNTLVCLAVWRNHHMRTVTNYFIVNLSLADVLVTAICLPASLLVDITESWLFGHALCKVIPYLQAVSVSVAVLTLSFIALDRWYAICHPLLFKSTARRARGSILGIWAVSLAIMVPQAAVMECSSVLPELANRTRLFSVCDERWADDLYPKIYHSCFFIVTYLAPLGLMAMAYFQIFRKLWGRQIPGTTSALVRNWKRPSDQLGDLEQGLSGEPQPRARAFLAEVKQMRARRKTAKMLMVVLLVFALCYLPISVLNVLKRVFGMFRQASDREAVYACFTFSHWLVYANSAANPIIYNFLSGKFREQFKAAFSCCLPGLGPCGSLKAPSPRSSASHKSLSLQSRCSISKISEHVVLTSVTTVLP
Procedure, shortened: (§1)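 Cells seeded 2.4 × 10⁴/well, cultured 18 h. Loaded with Fluo-4 AM (0.5 µM final) in HBSS, 20 mM HEPES, 0.1% BSA, 2.5 mM probenecid, 0.2 mg/mL amaranth, pH 7.4, 37 °C 1 h. Washed, then antagonist for 30 min at room temperature. Peak minus basal fluorescence normalized to the [Ala6,12]orexin-A maximum. Kb = IC50/(1+[L]/EC50). At least three independent runs in duplicate.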

[2] = target: T2, Orexin receptor type 2 (Homo sapiens) (UniProt O43614); test: Antagonist activity against human OX2 receptor expressed in CHO cells assessed as reduction in [Ala6,12]orexin-A-induced intracellular Ca2+ mobilization incubated for 30 mins by Fluo-4 AM dye based fluorescence assay; assay type: functional, cell-based; procedure, shortened: as §1
T2 sequence (whole entry): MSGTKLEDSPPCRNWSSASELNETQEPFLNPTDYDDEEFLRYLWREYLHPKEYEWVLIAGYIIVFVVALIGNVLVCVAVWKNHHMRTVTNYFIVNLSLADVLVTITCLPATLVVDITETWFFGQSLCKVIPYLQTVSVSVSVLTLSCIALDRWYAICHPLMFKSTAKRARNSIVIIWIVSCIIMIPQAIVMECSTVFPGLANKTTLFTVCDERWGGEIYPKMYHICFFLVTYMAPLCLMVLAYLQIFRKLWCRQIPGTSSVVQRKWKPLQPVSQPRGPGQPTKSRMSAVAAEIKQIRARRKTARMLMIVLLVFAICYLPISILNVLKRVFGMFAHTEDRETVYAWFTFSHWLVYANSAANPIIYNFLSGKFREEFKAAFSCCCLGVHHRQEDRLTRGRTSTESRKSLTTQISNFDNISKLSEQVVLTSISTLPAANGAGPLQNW

Rattus norvegicus = test: Toxicity in Wistar rat assessed as effect on rotarod performance at 10 mg/kg, ip administered 30 mins prior to the test by rotarod test; assay type: organism-based; parameters: dose 10 mg/kg, route intraperitoneal; settings: in vivo, 0.5 h
[3] = Drug metabolism in human liver microsomes at 5 uM after 15 mins; assay type: ADME; settings: read-out: Drug metabolism
Procedure, shortened: (§2)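 Liver microsomes at 1 mg protein/mL with 5 µM compound, incubated 15 min. Value reported as percentage of compound metabolized.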

[4] = Half life in human; assay type: ADME, organism-based; settings: in vivo
[5] = Volume of distribution in Sprague-Dawley rat at 2 mg/kg, iv; assay type: ADME, organism-based; parameters: dose 2 mg/kg, route intravenous; settings: in vivo
Procedure, shortened: (§3)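 Fasted male Sprague–Dawley rats (n = 3) given 2 mg/kg iv. Vd and CL taken from the iv profile. T1/2 calculated as ln2·Vd/CL.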

[6] = Clearance in Sprague-Dawley rat at 2 mg/kg, iv; assay type: ADME, organism-based; parameters: dose 2 mg/kg, route intravenous; settings: in vivo; procedure, shortened: as §3
[7] = Half life in Sprague-Dawley rat at 2 mg/kg, iv; assay type: ADME, organism-based; parameters: dose 2 mg/kg, route intravenous; settings: in vivo; procedure, shortened: as §3
[8] = Tmax in Sprague-Dawley rat at 30 mg/kg, po; assay type: ADME, organism-based; parameters: dose 30 mg/kg, route oral; settings: in vivo
[9] = Oral bioavailability in Sprague-Dawley rat at 30 mg/kg; assay type: ADME, organism-based; settings: in vivo
[10] = Ratio of drug level in brain to plasma in Sprague-Dawley rat at 30 mg/kg, ip; assay type: ADME, organism-based; parameters: dose 30 mg/kg, route intraperitoneal; settings: read-out: BPR
Procedure, shortened: (§4)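 Male rats dosed ip at 30 mg/kg. Drug concentrations measured in brain, CSF and plasma, and reported as brain/plasma and CSF/plasma ratios.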

[11] = Ratio of drug level in CSF to plasma in Sprague-Dawley rat at 30 mg/kg, ip; assay type: ADME, organism-based; parameters: dose 30 mg/kg, route intraperitoneal; procedure, shortened: as §4
[12] = Drug metabolism in rat liver microsomes at 5 uM after 15 mins; assay type: ADME; settings: read-out: Drug metabolism; procedure, shortened: as §2
[13] = Volume of distribution in dog at 0.5 mg/kg, iv; assay type: ADME, organism-based, Canis lupus familiaris; parameters: dose 0.5 mg/kg, route intravenous; settings: in vivo
Procedure, shortened: (§5)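 Male dogs given 0.5 mg/kg iv (n = 3). Vd and CL derived from the iv profile. T1/2 = ln2·Vd/CL.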

[14] = Clearance in dog at 0.5 mg/kg, iv; assay type: ADME, organism-based, Canis lupus familiaris; parameters: dose 0.5 mg/kg, route intravenous; settings: in vivo; procedure, shortened: as §5
[15] = Half life in dog at 0.5 mg/kg, iv; assay type: ADME, organism-based, Canis lupus familiaris; parameters: dose 0.5 mg/kg, route intravenous; settings: in vivo; procedure, shortened: as §5
[16] = Tmax in dog at 3 mg/kg, po; assay type: ADME, organism-based, Canis lupus familiaris; parameters: dose 3 mg/kg, route oral; settings: in vivo
Procedure, shortened: (§6)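 Fasted male rats dosed orally at 10 mg/kg, and male dogs at 3 mg/kg (n = 3). Tmax read from the oral profile. F calculated against the iv arm (rat 2 mg/kg, dog 0.5 mg/kg).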

[17] = Oral bioavailability in dog at 3 mg/kg; assay type: ADME, organism-based, Canis lupus familiaris; settings: in vivo; procedure, shortened: as §6
[18] = Drug metabolism in dog liver microsomes at 5 uM after 15 mins; assay type: ADME, Canis lupus familiaris; settings: read-out: Drug metabolism; procedure, shortened: as §2

| SMILES | Kb [1] | Kb [2] | also measured |
| --- | --- | --- | --- |
| Cc1ccc(-n2nccn2)c(C(=O)NCCn2ccc(-c3ccc(F)cn3)n2)c1 | 152 nM | 376 nM |  |
| Cc1ccc(-c2nc3ccc(C)cn3c2CC(=O)N(C)C)cc1 [ZOLPIDEM] |  |  | Activity (Rattus norvegicus): Toxic |
| CCN(CCn1ccc(-c2cc(C(F)(F)F)ccn2)n1)C(=O)c1cc(C)ccc1-n1nccn1 | 28 nM | 66.4 nM |  |
| CCN(CCn1ccc(-c2ccc(F)cn2)n1)C(=O)c1cc(F)ccc1-n1nccn1 | 6.67 nM | 11.4 nM | metabolised at 0.25 h, 5 µM [3]: 35.3% |
| CCN(CCc1cc(-c2ccc(F)cn2)no1)C(=O)c1cc(C)ccc1-n1nccn1 | 45.5 nM | 32.2 nM |  |
| CCN(CCn1ccc(-c2ccc(F)cn2)n1)C(=O)c1cc(OC)ccc1-n1nccn1 | 119 nM | 638 nM |  |
| CCN(CCn1cc(-c2ccc(F)cn2)cn1)C(=O)c1cc(C)ccc1-n1nccn1 | 3.81 nM | 7.22 nM |  |
| CCN(CCn1ccc(-c2ccc(C(F)(F)F)cn2)n1)C(=O)c1cc(C)ccc1-n1nccn1 | 48.6 nM | 902 nM |  |
| CCN(CCc1noc(-c2ccc(F)cn2)n1)C(=O)c1cc(C)ccc1-n1nccn1 | 8.09 nM | 23 nM |  |
| CCN(CCn1ccc(-c2ccc(F)cc2)n1)C(=O)c1cc(C)ccc1-n1nccn1 | 0.32 nM | 1.25 nM |  |
| Cc1nc(C(=O)N2CCCC[C@H]2CNC(=O)c2cccc3occc23)c(-c2ccc(F)cc2)s1 [SB-649868] |  |  | half-life [4]: 204 min |
| Cc1ccc(-n2nccn2)c(C(=O)N(CCn2ccc(-c3ccc(F)cn3)n2)C(C)C)c1 | 38.5 nM | 37.9 nM |  |
| CCN(CCn1ccc(-c2ccc(F)cn2)n1)C(=O)c1cc(C)ccc1-n1nccn1 | 0.43 nM | 0.89 nM | metabolised at 0.25 h, 5 µM [3]: 35% |
| CCN(CCn1ccc(-c2cccc(C(F)(F)F)n2)n1)C(=O)c1cc(C)ccc1-n1nccn1 | 3.19 nM | 3.92 nM |  |
| CCN(CCc1cc(-c2ccc(F)cn2)on1)C(=O)c1cc(C)ccc1-n1nccn1 | 15.2 nM | 19.8 nM |  |
| Cc1ccc(-n2nccn2)c(C(=O)N2CCN(c3nc4cc(Cl)ccc4o3)CC[C@H]2C)c1 [SUVOREXANT] |  |  | half-life [4]: 540 min |
| CCN(CCn1ccc(-c2ccc(F)cn2)n1)C(=O)c1cc(C)ccc1-c1ncccn1 | 2.52 nM | 4.01 nM | metabolised at 0.25 h, 5 µM [3]: 19.7%; Vd [5]: 1.79 L/kg; clearance [6]: 65.2 mL/min/kg; half-life [7]: 19.1 min; Tmax [8]: 40 min; bioavailability [9]: 4.62%; Kp [10]: 0.13; Kp [11]: 0.03; metabolised at 0.25 h, 5 µM [12]: 97.3%; Vd [13]: 1.29 L/kg; clearance [14]: 13.1 mL/min/kg; half-life [15]: 67.8 min; Tmax [16]: 30 min; bioavailability [17]: 100%; metabolised at 0.25 h, 5 µM [18]: 10.1% |
| Cc1ccc(-n2nccn2)c(C(=O)N(C)CCn2ccc(-c3ccc(F)cn3)n2)c1 | 2.27 nM | 8.58 nM |  |
| CCN(CCn1ccc(-c2cccc(C)n2)n1)C(=O)c1cc(C)ccc1-n1nccn1 | 0.41 nM | 1.96 nM |  |
| CCN(CCn1ccc(-c2ccc(F)cn2)n1)C(=O)c1cc(Cl)ccc1-n1nccn1 | 1.48 nM | 2.82 nM | metabolised at 0.25 h, 5 µM [3]: 46.9% |

Source: ChEMBL document CHEMBL3397044, “Discovery and in vitro and in vivo profiles of N-ethyl-N-[2-[3-(5-fluoro-2-pyridinyl)-1H-pyrazol-1-yl]ethyl]-2-(2H-1,2,3-triazol-2-yl)-benzamide as a novel class of dual orexin receptor antagonist” (Bioorg Med Chem, 2015)
